Screening results: PubChem, Broad Institute
SIRT5 block: sirtuin-5 (human) deacylase inhibition; Q9NXA8; Purified SirT5, succinyl-peptide AMC, trypsin-coupled fluorescence; inhibition, % at 15 µM; 330,000 compounds, 1.1% hits; in the data active = inhibition above about 15%; inconclusive = no clear call, values can overlap the other calls
Target sequence (Q9NXA8 whole entry, looked up): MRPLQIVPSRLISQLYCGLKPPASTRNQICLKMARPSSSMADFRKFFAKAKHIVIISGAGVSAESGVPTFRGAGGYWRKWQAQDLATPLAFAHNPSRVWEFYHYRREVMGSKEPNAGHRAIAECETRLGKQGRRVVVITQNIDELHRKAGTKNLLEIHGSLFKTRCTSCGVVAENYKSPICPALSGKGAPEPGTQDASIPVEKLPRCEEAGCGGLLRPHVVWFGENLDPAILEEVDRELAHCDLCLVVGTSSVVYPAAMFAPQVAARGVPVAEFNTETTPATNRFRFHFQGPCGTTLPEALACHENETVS
DENV2 CPE: inhibitors of DENV2 cytopathic effect. DENV2-infected cells, cytopathic effect rescue, plate reader. CPE inhibition, % at 9.99 µM. 350,000 compounds, 1.7% hits. AID 651640; in the data active = CPE inhibition above about 20%, passing the limit was not always enough; inconclusive = no clear call, values can overlap the other calls; tested in BHK-21 cells
FGF22 binding: FGF22 (human) thermal shift binding | 340,000 compounds, 1.5% hits | recombinant FGF22 thermal shift, SYPRO orange fluorescence; percent of sucrose octasulfate shift, DMSO zero | Q9HCT0 | AID 651658 | activity (Tm shift, normalised), % at 9.99 µM;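 active = mean Tm shift, scaled 0 neutral to 100 positive control, at about 1.3% or above, every replicate too, limit read from the data; inconclusive = no clear call, values can overlap the other calls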
FN deposition inh: fibronectin deposition inhibition; AH1F fibroblasts, Alexa488-fibronectin deposition fluorescence, overnight; inhibition, % at 12.6 µM; 350,000 compounds, 0.086% hits; AID 743247;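 active = mean inhibition across replicates of 30% or more, regardless of how many single replicates reach that level; inconclusive = mean under 30% yet at least half of replicates reach 30%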
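Material – AH1F fibroblast monolayer, labelled fibronectin deposition · Reagent – labelled fibronectin 24 nM · Timing – 1 h adhesion, overnight exposure · Measured by – fluorescence at 485 nm excitation, 525 nm emission · Read-out – inhibition of fibronectin deposition signal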
ARNT TACC3 PPI: disrupts binding between human ARNT and TACC3 | AID 623870 | 390,000 compounds, 0.66% hits | inhibition, % at 9.99 µM | AlphaScreen His-ARNT PAS-B/GST-TACC3 binding, luminescence; TACC3 fragment carries E629A point mutation | Q9Y6A5;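 active = mean inhibition of replicates at least 50% and at least half of replicates each reaching 50%; inconclusive = half or more replicates reach 50% but mean below 50%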
Xi reactivation: reactivates the inactive X chromosome in mouse fibroblasts; XiGFP mouse fibroblasts, % GFP-positive cells imaging, 3 d; cells co-treated with 5-aza-dC sensitizer; scaled so ellipticine positive control = 100%; 360,000 compounds, 0.055% hits; activation, % at 7.58 µM;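 active = mean normalized replicate activation at least 10% and every replicate at or above 10%; inconclusive = only one of the two criteria met; inactive = mean below 10% and not all replicates reach 10%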
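System: 68-5-11 XiGFP fibroblast line | Buffer or medium: DMEM containing 5-aza-dC | Compound: Single point | Times: Compounds 3 days, fix/stain 15 min at room temperature | Benchmarks: Positive control ellipticine, 6 µM final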
Numbers stand for hits; 0 = inactive; ? = inconclusive; - = not tested or not shown; + = active, no number. Compounds with a hit are over-represented: about 3.8% of the library has one in this group of screens.

SMILES	SIRT5 block	DENV2 CPE	FGF22 binding	FN deposition inh	ARNT TACC3 PPI	Xi reactivation
N#C[C@H]1[C@@H](c2ccccc2C2=CCCC2)[C@@H](CO)N1C(=O)C1CCC1	0	37	0	0	-	0
COc1ccc(NC(=O)N(C)C[C@H]2OCCCC[C@H](C)Oc3ccc(NC(=O)C4CCCCC4)cc3C(=O)N([C@H](C)CO)C[C@H]2C)cc1	-	-	-	-	-	0
C[C@H](NC(=O)c1ccccc1)C(=O)Nc1nc(-c2ccccn2)cs1	0	0	43	0	64	0
CCS(=O)(=O)N1CC(=O)N2[C@H](CO)[C@@H](c3ccc(-c4ccccc4C)cc3)[C@@H]2C1	-	-	-	-	-	0
CC(C)(CO)NC(=S)NCc1ccco1	30.1	0	0	0	0	0
O=C(C[C@H]1CC[C@H]2[C@@H](COC[C@@H](O)CN2C(=O)c2ccccc2F)O1)N1CCN(c2ccccc2)CC1	0	0	0	0	0	0
CC(C(=O)Nc1ccccc1C(=O)O)n1c(C(F)(F)F)nc2ccccc21 (configuration not stated)	0	0	43	0	0	0
CNC[C@H]1OCCCC[C@H](C)Oc2ccc(NC(=O)Nc3ccc4c(c3)OCO4)cc2C(=O)N([C@H](C)CO)C[C@H]1C	0	0	0	-	0	0
CCOC(=O)c1cc(C#N)c(SCC(=O)O)[nH]c1=O	0	0	45	0	0	0
Cc1ccc(C(C)C)c(OCC(=O)NN=C2CCCC2)c1	0	0	0	0	0	0
Cn1cccc1-c1cc(C(=O)N/N=C/C=C/c2ccccc2)[nH]n1	0	0	1.7	0	0	0
C[C@H]1CN([C@@H](C)CO)S(=O)(=O)c2ccc(C3=CCCC3)cc2O[C@H]1CN(C)C(=O)C1CCOCC1	0	0	0	0	0	0
COc1cc(NC(=O)CSc2nncn2C)c(C)cc1[N+](=O)[O-]	0	0	43	0	0	0
CC(=O)Nc1ccc2c(c1)C(=O)N(C)C[C@@H](C)[C@@H](CN(C)C)O2	-	-	-	0	-	0
C[C@@H]1CN([C@H](C)CO)C(=O)c2cc(NC(=O)Nc3ccc4c(c3)OCO4)ccc2O[C@@H](C)CCCCO[C@@H]1CN(C)C(=O)CCC(F)(F)F	0	0	0	-	0	0
O=C(C[C@H]1C[C@H]2c3cc(NC(=O)NC4CCCC4)ccc3O[C@H]2[C@@H](CO)O1)NCc1ccccc1F	-	-	-	0	-	0
CC(C)COc1ccc(C(=O)OCCN2CCCCC2)cc1	0	0	0	0	+	0
C[C@H]1CCCCO[C@@H](CN(C)Cc2ccncc2)[C@@H](C)CN([C@@H](C)CO)C(=O)c2cc(NC(=O)C3CCCCC3)ccc2O1	0	0	0	-	0	0
C[C@@H]1CN([C@@H](C)CO)C(=O)c2cccc(NS(=O)(=O)c3ccc(Cl)cc3)c2O[C@@H]1CN(C)Cc1ccc(C(=O)Nc2ccccc2N)cc1	0	0	0	0	0	0
C[n+]1ccc(/C=C/c2c[nH]c3ccc(F)cc23)cc1	26	0	0	0	0	0
C[C@@H]1CCCCO[C@@H](CN(C)C(=O)C2CCCCC2)[C@H](C)CN([C@@H](C)CO)C(=O)c2cc(NC(=O)CCCN(C)C)ccc2O1	-	-	-	-	-	0
O=S(=O)(N[C@H]1CC[C@H](CCn2cc(-c3cccnc3)nn2)O[C@H]1CO)c1ccc(F)cc1	0	0	0	-	0	0
CCCOc1ccc(C(=O)NC(=S)N2CCN(c3cc4c(cc3F)c(=O)c(C(=O)O)cn4CC)CC2)cc1	0	53	0	0	0	0
COC(=O)C1=C(C)Nc2c(c(=O)n(C)c(=O)n2C)C1c1cccc(O)c1 (configuration not stated)	20	0	0	0	0	0
C[C@@H]1CCCCO[C@H](CN(C)C(=O)Nc2ccc(C(F)(F)F)cc2)[C@@H](C)CN([C@@H](C)CO)C(=O)c2cc(NS(=O)(=O)c3ccc(F)cc3)ccc2O1	18	0	0	0	0	0
SMILES	SIRT5 block	DENV2 CPE	FGF22 binding	FN deposition inh	ARNT TACC3 PPI	Xi reactivation
CN(C)C(=O)N1CCN(C(=O)[C@H]2O[C@@H](n3ccc(N)nc3=O)[C@H](O)[C@@H]2O)CC1	0	70.2	0	0	-	0
CC(=O)CCC(=O)OCC(=O)Nc1ccc(SC(F)F)cc1	0	0	43	0	0	0
CN1C(=O)c2cc(NS(=O)(=O)c3cccc(F)c3)ccc2OC[C@H]2O[C@@H](CC(=O)O)CC[C@@H]21	0	71.2	0	0	0	0
CN1C(=O)c2cc(NC(=O)c3cscn3)ccc2OC[C@H]2O[C@H](CC(=O)NCC3CC3)CC[C@@H]21	-	0	0	0	0	0
Cc1ccc(-c2cnc3c(c2)C(=O)N([C@@H](C)CO)C[C@H](C)[C@@H](CN(C)C(=O)Cc2ccccc2)O3)cc1	0	0	0	-	0	0
CCC(=O)N1[C@H](C#N)[C@@H](c2ccccc2-c2ccccc2)[C@@H]1CO	0	0	-	0	-	0
C[C@H](CO)N1C[C@H](C)[C@@H](CN(C)S(=O)(=O)c2ccc(F)cc2)OCCCC[C@H](C)Oc2ccc(NC(=O)Nc3ccc4c(c3)OCO4)cc2C1=O	0	0	-	0	0	0
